{"source": "paper PMC10401071", "about": "(Cancer Discovery, 2023)", "key": {"[1]": {"system": "growth differentiation factor 15 (GDF-15)", "assay_type": "in vivo, human", "details": "all dose-escalation cohorts, both arms", "summary_of_the_method": "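Blood drawn for GDF-15, a circulating downstream p53 marker measured as a target-engagement surrogate. Dosing was oral, day 1 every 21 days or days 1 and 8 every 28 days. Cycle 1 sampling: 5 min pre-dose; 1, 2, 3, 4, 5, 6 and 8 h post-dose on day 1; once on days 2, 3, 4, 5 and 8. All dose-escalation cohorts, both arms.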"}, "[2]": {"assay_type": "in vivo, human", "summary_of_the_method": "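Adults with advanced solid tumours (ECOG 0–1; TP53 wild-type or unknown) received oral test compound on day 1 of 21-day cycles or days 1 and 8 of 28-day cycles, until progression or unacceptable toxicity. Antiemetic prophylaxis followed guidelines. AE incidence and severity were graded per NCI CTCAE v5.0 and summarised descriptively.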"}}, "note": "Where two headings read alike, the source gives them in different places."}
{"smiles": "Cc1c(C(=O)O)ccc2c3n(nc12)[C@@H]1[C@H](C3)N(CC2CC2)[C@@]2(C(=O)Nc3cc(Cl)ccc32)[C@H]1c1cccc(Cl)c1F", "note": "[brigimadlin]", "values": [{"measurement": "growth differentiation factor 15 levels (target engagement)", "setting": "[1]", "result": "time- and dose-dependent increases"}, {"measurement": "Any AE", "setting": "[2]; All patients (N = 54)", "result": "54 (100.0) n (%)"}, {"measurement": "Any AE (any cause) leading to study drug discontinuation", "setting": "[2]; All patients (N = 54)", "result": "3 (5.6) n (%)"}, {"measurement": "Any AE (any cause) leading to study drug dose reduction", "setting": "[2]; All patients (N = 54)", "result": "19 (35.2) n (%)"}, {"measurement": "Any TRAE", "setting": "[2]; All patients (N = 54)", "result": "50 (92.6) n (%)"}, {"measurement": "Any grade ≥3 AE", "setting": "[2]; All patients (N = 54)", "result": "33 (61.1) n (%)"}, {"measurement": "Any grade ≥3 TRAE", "setting": "[2]; All patients (N = 54)", "result": "25 (46.3) n (%)"}, {"measurement": "Serious AEs (any cause)", "setting": "[2]; All patients (N = 54)", "result": "18 (33.3) n (%)"}, {"measurement": "TRAE Alopecia, All grades", "setting": "[2]; All patients (N = 54)", "result": "12 (22.2) n (%)"}, {"measurement": "TRAE Alopecia, Grade ≥3", "setting": "[2]; All patients (N = 54)", "result": "0 n (%)"}, {"measurement": "TRAE Anemia, All grades", "setting": "[2]; All patients (N = 54)", "result": "16 (29.6) n (%)"}, {"measurement": "TRAE Anemia, Grade ≥3", "setting": "[2]; All patients (N = 54)", "result": "5 (9.3) n (%)"}, {"measurement": "TRAE Decreased appetite, All grades", "setting": "[2]; All patients (N = 54)", "result": "17 (31.5) n (%)"}, {"measurement": "TRAE Decreased appetite, Grade ≥3", "setting": "[2]; All patients (N = 54)", "result": "0 n (%)"}, {"measurement": "TRAE Decreased lymphocyte count, All grades", "setting": "[2]; All patients (N = 54)", "result": "7 (13.0) n (%)"}, {"measurement": "TRAE Decreased lymphocyte count, Grade ≥3", "setting": "[2]; All patients (N = 54)", "result": "4 (7.4) n (%)"}, {"measurement": "TRAE Decreased weight, All grades", "setting": "[2]; All patients (N = 54)", "result": "4 (7.4) n (%)"}, {"measurement": "TRAE Decreased weight, Grade ≥3", "setting": "[2]; All patients (N = 54)", "result": "0 n (%)"}, {"measurement": "TRAE Decreased white blood cell count, All grades", "setting": "[2]; All patients (N = 54)", "result": "13 (24.1) n (%)"}, {"measurement": "TRAE Decreased white blood cell count, Grade ≥3", "setting": "[2]; All patients (N = 54)", "result": "7 (13.0) n (%)"}, {"measurement": "TRAE Diarrhea, All grades", "setting": "[2]; All patients (N = 54)", "result": "16 (29.6) n (%)"}, {"measurement": "TRAE Diarrhea, Grade ≥3", "setting": "[2]; All patients (N = 54)", "result": "0 n (%)"}, {"measurement": "TRAE Dysgeusia, All grades", "setting": "[2]; All patients (N = 54)", "result": "10 (18.5) n (%)"}, {"measurement": "TRAE Dysgeusia, Grade ≥3", "setting": "[2]; All patients (N = 54)", "result": "0 n (%)"}, {"measurement": "TRAE Fatigue, All grades", "setting": "[2]; All patients (N = 54)", "result": "25 (46.3) n (%)"}, {"measurement": "TRAE Fatigue, Grade ≥3", "setting": "[2]; All patients (N = 54)", "result": "1 (1.9) n (%)"}, {"measurement": "TRAE Gastroesophageal reflux disease, All grades", "setting": "[2]; All patients (N = 54)", "result": "5 (9.3) n (%)"}, {"measurement": "TRAE Gastroesophageal reflux disease, Grade ≥3", "setting": "[2]; All patients (N = 54)", "result": "0 n (%)"}, {"measurement": "TRAE Increased alanine aminotransferase, All grades", "setting": "[2]; All patients (N = 54)", "result": "3 (5.6) n (%)"}, {"measurement": "TRAE Increased alanine aminotransferase, Grade ≥3", "setting": "[2]; All patients (N = 54)", "result": "0 n (%)"}, {"measurement": "TRAE Increased aspartate aminotransferase, All grades", "setting": "[2]; All patients (N = 54)", "result": "5 (9.3) n (%)"}, {"measurement": "TRAE Increased aspartate aminotransferase, Grade ≥3", "setting": "[2]; All patients (N = 54)", "result": "0 n (%)"}, {"measurement": "TRAE Nausea, All grades", "setting": "[2]; All patients (N = 54)", "result": "40 (74.1) n (%)"}, {"measurement": "TRAE Nausea, Grade ≥3", "setting": "[2]; All patients (N = 54)", "result": "4 (7.4) n (%)"}, {"measurement": "TRAE Neutropenia, All grades", "setting": "[2]; All patients (N = 54)", "result": "16 (29.6) n (%)"}, {"measurement": "TRAE Neutropenia, Grade ≥3", "setting": "[2]; All patients (N = 54)", "result": "13 (24.1) n (%)"}, {"measurement": "TRAE Thrombocytopenia, All grades", "setting": "[2]; All patients (N = 54)", "result": "24 (44.4) n (%)"}, {"measurement": "TRAE Thrombocytopenia, Grade ≥3", "setting": "[2]; All patients (N = 54)", "result": "14 (25.9) n (%)"}, {"measurement": "TRAE Vomiting, All grades", "setting": "[2]; All patients (N = 54)", "result": "28 (51.9) n (%)"}, {"measurement": "TRAE Vomiting, Grade ≥3", "setting": "[2]; All patients (N = 54)", "result": "1 (1.9) n (%)"}, {"measurement": "patients with neutropenia leading to dose reduction", "setting": "[2]; D1D8q4w", "result": "four"}, {"measurement": "patients with thrombocytopenia leading to dose reduction", "setting": "[2]; D1D8q4w", "result": "four"}, {"measurement": "serious AE thrombocytopenia", "setting": "[2]; D1D8q4w", "result": "three"}, {"measurement": "Any AE", "setting": "[2]; D1D8q4w (n = 25)", "result": "25 (100.0) n (%)"}, {"measurement": "Any AE (any cause) leading to study drug discontinuation", "setting": "[2]; D1D8q4w (n = 25)", "result": "1 (4.0) n (%)"}, {"measurement": "Any AE (any cause) leading to study drug dose reduction", "setting": "[2]; D1D8q4w (n = 25)", "result": "8 (32.0) n (%)"}, {"measurement": "Any TRAE", "setting": "[2]; D1D8q4w (n = 25)", "result": "23 (92.0) n (%)"}, {"measurement": "Any grade ≥3 AE", "setting": "[2]; D1D8q4w (n = 25)", "result": "12 (48.0) n (%)"}, {"measurement": "Any grade ≥3 TRAE", "setting": "[2]; D1D8q4w (n = 25)", "result": "8 (32.0) n (%)"}, {"measurement": "Serious AEs (any cause)", "setting": "[2]; D1D8q4w (n = 25)", "result": "9 (36.0) n (%)"}, {"measurement": "TRAE Alopecia, All grades", "setting": "[2]; D1D8q4w (n = 25)", "result": "6 (24.0) n (%)"}, {"measurement": "TRAE Alopecia, Grade ≥3", "setting": "[2]; D1D8q4w (n = 25)", "result": "0 n (%)"}, {"measurement": "TRAE Anemia, All grades", "setting": "[2]; D1D8q4w (n = 25)", "result": "4 (16.0) n (%)"}, {"measurement": "TRAE Anemia, Grade ≥3", "setting": "[2]; D1D8q4w (n = 25)", "result": "2 (8.0) n (%)"}, {"measurement": "TRAE Decreased appetite, All grades", "setting": "[2]; D1D8q4w (n = 25)", "result": "7 (28.0) n (%)"}, {"measurement": "TRAE Decreased appetite, Grade ≥3", "setting": "[2]; D1D8q4w (n = 25)", "result": "0 n (%)"}, {"measurement": "TRAE Decreased lymphocyte count, All grades", "setting": "[2]; D1D8q4w (n = 25)", "result": "2 (8.0) n (%)"}, {"measurement": "TRAE Decreased lymphocyte count, Grade ≥3", "setting": "[2]; D1D8q4w (n = 25)", "result": "1 (4.0) n (%)"}, {"measurement": "TRAE Decreased weight, Grade ≥3", "setting": "[2]; D1D8q4w (n = 25)", "result": "0 n (%)"}, {"measurement": "TRAE Decreased white blood cell count, All grades", "setting": "[2]; D1D8q4w (n = 25)", "result": "4 (16.0) n (%)"}, {"measurement": "TRAE Decreased white blood cell count, Grade ≥3", "setting": "[2]; D1D8q4w (n = 25)", "result": "2 (8.0) n (%)"}, {"measurement": "TRAE Diarrhea, All grades", "setting": "[2]; D1D8q4w (n = 25)", "result": "8 (32.0) n (%)"}, {"measurement": "TRAE Diarrhea, Grade ≥3", "setting": "[2]; D1D8q4w (n = 25)", "result": "0 n (%)"}, {"measurement": "TRAE Dysgeusia, All grades", "setting": "[2]; D1D8q4w (n = 25)", "result": "5 (20.0) n (%)"}, {"measurement": "TRAE Dysgeusia, Grade ≥3", "setting": "[2]; D1D8q4w (n = 25)", "result": "0 n (%)"}, {"measurement": "TRAE Fatigue, All grades", "setting": "[2]; D1D8q4w (n = 25)", "result": "10 (40.0) n (%)"}, {"measurement": "TRAE Fatigue, Grade ≥3", "setting": "[2]; D1D8q4w (n = 25)", "result": "0 n (%)"}, {"measurement": "TRAE Gastroesophageal reflux disease, All grades", "setting": "[2]; D1D8q4w (n = 25)", "result": "3 (12.0) n (%)"}]}
